These results are taken from ChEMBL document CHEMBL6134766, “Design, synthesis, and evaluation of benzhydrylpiperazine-based novel dual COX-2/5-LOX inhibitors with anti-inflammatory and anti-cancer activity” (RSC Med Chem, 2025).

Series [1] can be described thus: Toxicity in Wistar rat assessed as change in serum ALT level at 10 mg/kg, po. In kind it is organism-based. Particulars: in vivo. In outline: (§1)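 Rats dosed orally in 0.3% Na CMC; retro-orbital blood clotted at room temperature, serum separated at 2000 rpm, 20 min, 4 °C; ALT, AST, creatinine and urea by commercial kits; n = 6 per group, mean ± SD; Tukey test after repeated-measures one-way ANOVA.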

Series [2] has as its system Rattus norvegicus. The series can be described thus: Anti-inflammatory activity in carrageenan-induced paw edema Wistar rat model assessed as swelling thickness of paw at 10 mg/kg, po measured after 6 hrs by digital vernier caliper (reference value: 8.33 +/- 0.42 millimeter). The format is functional.
The test system of series [3] is Rattus norvegicus. Kind of series: Anti-inflammatory activity in carrageenan-induced paw edema Wistar rat model assessed as swelling thickness of paw at 10 mg/kg, po measured after 1 hr by digital vernier caliper (reference value: 8.47 +/- 0.25 millimeter). In kind it is functional. (In general: Carrageenan injected into the paw causes an acute inflammation.)
Series [4] relates to Rattus norvegicus. The series can be described thus: Analgesic activity in acetic acid-induced pain Wistar rat model assessed as number of writhing at 10 mg/kg, po pretreated for 30 mins followed by acetic acid treatment measured for 30 mins by writhing test (reference value: 40.33 +/- 3.01). In kind it is functional. The settings on record: time 60 min, 1 h. (In writhing tests, fewer writhes than in controls are read as antinociception.)

The subject of series [5] is Gastric mucosa. The series can be described thus: Antioxidant activity in gastric mucosal tissue in Wistar rat assessed as decrease in nitrite level at 10 mg/kg, po. The format is functional, organism-based. In outline:
(§2)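 Fasted rats (n = 6/group) gavaged once daily for 3 days in 0.3% Na CMC and sacrificed 6 h after the final dose. Randomly chosen stomachs homogenized in cold PBS pH 7.4 and centrifuged at 1000 rpm for 10 min at 4 °C. Supernatant protein measured by Bradford assay; GSH and nitrate then measured by reported methods.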

Series [6] deals with Rattus norvegicus. Kind of series: Anti-inflammatory activity in carrageenan-induced paw edema Wistar rat model assessed as swelling thickness of paw at 10 mg/kg, po measured after 3 hrs by digital vernier caliper (reference value: 8.56 +/- 0.45 millimeter). In kind it is functional.
Series [7] relates to Rattus norvegicus. The series can be described thus: Anti-inflammatory activity in carrageenan-induced paw edema Wistar rat model assessed as swelling thickness of paw at 10 mg/kg, po measured after 5 hrs by digital vernier caliper (reference value: 8.47 +/- 0.32 millimeter). In kind it is functional.
Series [8] concerns Rattus norvegicus. Kind of series: Anti-inflammatory activity in carrageenan-induced paw edema Wistar rat model assessed as swelling thickness of paw at 10 mg/kg, po measured after 4 hrs by digital vernier caliper (reference value: 8.36 +/- 0.78 millimeter). In kind it is functional.
The subject of series [9] is Gastric mucosa. The series can be described thus: Antioxidant activity in gastric mucosal tissue in Wistar rat assessed as increase in SOD level at 10 mg/kg, po. In kind it is functional, organism-based. A digest of the protocol:
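Gastric tissue from fasted rats (dosed orally once daily for 3 days in 0.3% Na CMC) homogenized in cold PBS pH 7.4, centrifuged 1000 rpm, 10 min, 4 °C; protein by Bradford; SOD measured in supernatant per reported procedure.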

A short description of series [10]: Toxicity in Wistar rat assessed as change in serum creatinine level at 10 mg/kg, po. The format is organism-based. Particulars: in vivo. In outline: as §1
In series [11] the test system is Gastric mucosa. Kind of series: Antioxidant activity in gastric mucosal tissue in Wistar rat assessed as increase in GSH level at 10 mg/kg, po. The format is functional, organism-based. A digest of the protocol: as §2
A short description of series [12]: Toxicity in fasting Wistar rat assessed as ulcer score at 10 mg/kg, po via gavage treated for 3 days consecutively by H and E staining based analysis (reference value: 0). The format is organism-based. Particulars: in vivo, 72 h, time 3 day. A digest of the protocol: (§3)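 Fasted rats, n = 6/group, gavaged once daily for 3 days in 0.3% Na CMC (vehicle control 0.3% CMC); killed under anaesthesia 6 h after day-3 dose; stomachs saline-washed, mucosa examined with hand lens; ulcer score, index and % ulceration by reported scoring; some stomachs formalin-fixed, H&E stained.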

Series [13] in a line: Toxicity in fasting Wistar rat assessed as ulcer index at 10 mg/kg, po via gavage treated for 3 days consecutively by H and E staining based analysis (reference value: 0). Particulars: in vivo, 72 h, time 3 day. In kind it is organism-based. A digest of the protocol:
as §3

Series [14] has as its system Rattus norvegicus. The series can be described thus: Anti-inflammatory activity in carrageenan-induced paw edema Wistar rat model assessed as swelling thickness of paw at 10 mg/kg, po measured immediately by digital vernier caliper (reference value: 3.48 +/- 0.21 millimeter). In kind it is functional.
The nature of series [15]: Toxicity in Wistar rat assessed as change in serum AST level at 10 mg/kg, po. In kind it is organism-based. The settings on record: in vivo. In outline:
as §1

For series [16], the system named is Rattus norvegicus. The series can be described thus: Anti-inflammatory activity in carrageenan-induced paw edema Wistar rat model assessed as swelling thickness of paw at 10 mg/kg, po measured after 2 hrs by digital vernier caliper (reference value: 8.65 +/- 0.53 millimeter). In kind it is functional.
Series [17] has as its system Rattus norvegicus. The series can be described thus: Anti-inflammatory activity in carrageenan-induced paw edema Wistar rat model assessed as decrease in IL-6 level in paw tissue at 10 mg/kg, po measured for 6 hrs by ELISA. In kind it is functional, organism-based. A digest of the protocol: (§4)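 Paw tissue taken from carrageenan-edema rats dosed orally at 5, 10 or 20 mg kg−1. Tissue rinsed in PBS pH 7.4, minced, homogenized, filtered and centrifuged at 2000 rpm for 20 min at 4 °C. Supernatant assayed by ELISA for PGE2, IL-6, TNF-α and IL-10. Data as mean ± SD.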

Series [18] relates to Rattus norvegicus. The series can be described thus: Anti-inflammatory activity in carrageenan-induced paw edema Wistar rat model assessed as decrease in TNF-alpha level in paw tissue at 10 mg/kg, po measured for 6 hrs by ELISA. In kind it is functional, organism-based. In outline:
as §4

The subject of series [19] is Rattus norvegicus. The series can be described thus: Anti-inflammatory activity in carrageenan-induced paw edema Wistar rat model assessed as increase in IL-10 level in paw tissue at 10 mg/kg, po measured for 6 hrs by ELISA. The format is functional, organism-based. In outline:
as §4

Series [20] can be described thus: Toxicity in fasting Wistar rat assessed as ulceration at 10 mg/kg, po via gavage treated for 3 days consecutively by H and E staining based analysis (reference value: 0 %). The settings on record: in vivo, 72 h, time 3 day. The format is organism-based. A digest of the protocol:
as §3

Series [21] in a line: Toxicity in Wistar rat assessed as change in serum urea level at 10 mg/kg, po. In kind it is organism-based. The settings on record: in vivo. In outline:
as §1

Calls of active or inactive are those of the source. No cut-off for these calls is given here.

As to `COc1ccc2c(c1)c(CC(=O)O)c(C)n2C(=O)c1ccc(Cl)cc1` [INDOMETHACIN], the Activity result in [1] was “Toxic”; with Rattus norvegicus [2], 3.29 mm; with Rattus norvegicus [3], 3.74 mm; with Rattus norvegicus [4], 16.5; in the series on Rattus norvegicus [6], 3.38 mm; in the series on Rattus norvegicus [7], 3.17 mm. Also, the Activity with Rattus norvegicus [8] was 3.14 mm; in series [10], “Toxic”; in [12], 3.041; with Rattus norvegicus [14], 3.37 mm; in [15], “Toxic”; in the series on Rattus norvegicus [16], 3.73 mm. For the same molecule, the Activity was 100% in series [20] and “Toxic” in series [21]. Also, the outcome in the series on Gastric mucosa [5], in the series with Gastric mucosa [9], with Gastric mucosa [11], with Rattus norvegicus [17], in the series on Rattus norvegicus [18] and in the series on Rattus norvegicus [19] was Active. For the same molecule, the UI in series [13] is recorded as 304.16.
